From ChEMBL document CHEMBL1134664, “Influence of polyamine architecture on the transport and topoisomerase II inhibitory properties of polyamine DNA-intercalator conjugates” (J Med Chem, 2001) come the findings set out here.

Test [1] has as its system L1210. Description: Cytotoxicity against murine leukemia (L1210) cells was determined at 47h. It counts as functional, cell-based. Conditions: Mus musculus, L1210, 47 h. A digest of the protocol: (§1)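 L1210 murine leukemia cells in early to mid log phase (under 5% trypan blue positive before the start) were grown at 37 °C in 5% CO2 in 96-well plates with increasing drug concentrations for the stated time. A methotrexate positive control was included in every trial. Viability was read by colorimetric NAD(P)H-dependent formazan production, and the IC50 was taken from this.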

The test system of test [2] is L1210. Description: Cytotoxicity against murine leukemia (L1210) cells was determined at 94h. It counts as functional, cell-based. Conditions: Mus musculus, L1210, 94 h. Put shortly:
as §1

With `NCCCN(CCCCCNCc1c2ccccc2cc2ccccc12)CCCCN(CCCN)CCCCCNCc1c2ccccc2cc2ccccc12`, the IC50 in the test with L1210 [1] is 18 µM; in the test with L1210 [2], 25 µM.
On to `NCCCN(CCCCNc1c2ccccc2nc2ccccc12)CCCCN(CCCN)CCCCNc1c2ccccc2nc2ccccc12`, for which the IC50 came to 40 µM in the test with L1210 [1] and 74 µM in the test on L1210 [2].
For `NCCCN(CCCCCNc1c2ccccc2nc2ccccc12)CCCCN(CCCN)CCCCCNc1c2ccccc2nc2ccccc12` the same measures were 17 µM and 23 µM.
The matching figures for `NCCCCN(CCCN)CCCCCNCc1c2ccccc2cc2ccccc12`: 7 µM and 5 µM.
For `NCCCN(CCCCNCc1c2ccccc2cc2ccccc12)CCCCN(CCCN)CCCCNCc1c2ccccc2cc2ccccc12` the same measures were 44 µM and 61 µM.
Consider `NCCCCN(CCCN)CCCCNCc1c2ccccc2cc2ccccc12`, for which the IC50 with L1210 [1] amounted to 13 µM; in the test with L1210 [2] it was 6 µM.
With `NCCCNCCCCN(CCCN)CCCCNc1ccnc2cc(Cl)ccc12`, the IC50 in the test with L1210 [1] and in the test on L1210 [2] was greater than 100 µM in each case.
For `NCCCCN(CCCN)CCCCNc1c2ccccc2nc2ccccc12`, the IC50 in the test with L1210 [1] was found to be 75 µM; with L1210 [2], 55 µM.
For `NCCCNCCCCN(CCCN)CCCCNc1c2ccccc2nc2ccccc12` the same measures were 23 µM and 17 µM.
For `CCCCNc1c2ccccc2nc2ccccc12` the same measures were 2 µM and 2 µM.
On to `NCCCCN(CCCN)CCCCCNc1c2ccccc2nc2ccccc12`, for which the IC50 in the test with L1210 [1] and in the test with L1210 [2] was greater than 100 µM each time.
